Data set [1] can be described thus: Cmax in chimeric mouse transplanted with rat hepatocytes at 3 mg/kg, po. The format is ADME, organism-based, Hepatocyte. The arrangement: dose 3 mg/kg, route oral. The procedure, abridged:
(§1)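 Single 3 mg/kg oral dose of compound in 50% PEG400 with equimolar HCl in saline to h-PXB or r-PXB mice (n=3~4). Orbital-vein blood (heparinized) taken over 0–6 hr; plasma stored at -30°C and assayed by LC/MS/MS. Non-compartmental analysis: Cmax from observed values, AUC by trapezoidal rule extrapolated to infinity, CLoral = Dose/AUCpo.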

Data set [2] can be described thus: Oral bioavailability in chimeric mouse transplanted with rat hepatocytes at 3 mg/kg. Format: ADME, organism-based, Hepatocyte.
Data set [3] in a line: Intrinsic clearance in hepatocytes isolated from chimeric mouse transplanted with rat hepatocytes assessed as per million cells at 10 uM after 2 hrs by LC/MS/MS analysis. The settings on record: read-out: CLH. Format: ADME, cell-based, Hepatocyte. The procedure, abridged: (§2)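 Fresh hepatocytes from h-PXB mice (mouse cells removed with 66Z rat IgG and anti-rat IgG magnetic beads) or r-PXB mice, 1×10^6 cells/mL in serum-free Krebs-Henseleit buffer. Incubated with 10 μM compound (0.5% acetonitrile) at 37°C under 5% CO₂/95% O₂ with shaking, sampled 0–2 hr. Quenched with acetonitrile, analysed by LC/MS/MS, n=3. CLint derived from first-order depletion rate constant.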

Data set [4] in a line: Clearance in chimeric mouse transplanted with rat hepatocytes at 3 mg/kg, po. Details: dose 3 mg/kg, route oral. The format is ADME, organism-based, Hepatocyte. The procedure, abridged:
as §1

Data set [5] in a line: Total clearance in chimeric mouse transplanted with rat hepatocytes at 3 mg/kg, iv. The arrangement: dose 3 mg/kg, route intravenous. Format: ADME, organism-based, Hepatocyte. The settings on record: read-out: CLH. Put shortly:
(§3)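 Single 3 mg/kg intravenous dose in 10% DMSO, 10% PEG400 with equimolar HCl in saline to h-PXB or r-PXB mice (n=3~4). Orbital-vein plasma collected over 0–6 hr and measured by LC/MS/MS. Non-compartmental analysis; AUC by trapezoidal rule extrapolated to infinity; CLt = Dose/AUCiv.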

The test system of the next data set is Mus musculus. Put plainly: Drug metabolism in plasma of chimeric mouse transplanted with human hepatocytes at 3 mg/kg, iv as single dose. Details: dose 3 mg/kg, route intravenous. The format is ADME, organism-based, Hepatocyte. Put shortly:
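Pooled plasma from h-PXB or r-PXB mice after a 3 mg/kg i.v. dose was mixed with an equal volume of acetonitrile and centrifuged. Metabolites were profiled by C18 UPLC with ammonium formate/acetonitrile gradient, UV 254 nm, and Orbitrap MS/MS. Scored as detected or not detected.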

Data set [6] can be described thus: Clearance in human at 10 mg, po. Format: ADME, organism-based. The settings on record: in vivo.
Data set [7] in a line: Clearance in rat at 3.2 mg/kg, po. Format: ADME, organism-based. The arrangement: dose 3.2 mg/kg, route oral. The settings on record: in vivo.
Data set [8] is described as follows: Plasma protein binding in chimeric mouse transplanted with rat hepatocytes by equilibrium dialysis method. Format: ADME, cell-free, Hepatocyte. The settings on record: read-out: PPB (converted). Put shortly:
(§4)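 Compound at 1 µg/mL incubated in plasma of h-PXB or r-PXB mice; bound fraction determined by equilibrium dialysis.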

Data set [9] can be described thus: Plasma protein binding in rat by equilibrium dialysis method. The format is ADME, cell-free. The settings on record: read-out: PPB (converted).
Data set [10] is described as follows: Drug excretion in urine of chimeric mouse transplanted with rat hepatocytes at 3 mg/kg, iv as single dose. The format is ADME, organism-based, Hepatocyte. The arrangement: dose 3 mg/kg, route intravenous. The settings on record: read-out: Drug excretion. The procedure, abridged:
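After a 3 mg/kg i.v. dose, pooled urine and feces were collected from metabolic cages over 0–24 hr (n=3). Samples were homogenized in 10 volumes of water, mixed with acetonitrile and analysed by UPLC (UV 254 nm) and LC/MS/MS. Excretion expressed as % of dose.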

A short description of data set [11]: Half life in chimeric mouse transplanted with human hepatocytes at 3 mg/kg, iv. Format: ADME, organism-based, Hepatocyte. The arrangement: dose 3 mg/kg, route intravenous. The procedure, abridged: as §3
Data set [12] is described as follows: Plasma protein binding in human by equilibrium dialysis method. The format is ADME, cell-free. The settings on record: read-out: PPB (converted).
Data set [13] is described as follows: Plasma protein binding in chimeric mouse transplanted with human hepatocytes by equilibrium dialysis method. Format: ADME, cell-free, Hepatocyte. The settings on record: read-out: PPB (converted). The procedure, abridged:
as §4

The nature of data set [14]: Intrinsic clearance in hepatocytes isolated from chimeric mouse transplanted with human hepatocytes assessed as per million cells at 10 uM after 2 hrs by LC/MS/MS analysis. Format: ADME, cell-based, Hepatocyte. The settings on record: read-out: CLH. Put shortly: as §2
A short description of data set [15]: Cmax in chimeric mouse transplanted with human hepatocytes at 3 mg/kg, po. The arrangement: dose 3 mg/kg, route oral. Format: ADME, organism-based, Hepatocyte. Put shortly: as §1
A short description of data set [16]: Half life in chimeric mouse transplanted with rat hepatocytes at 3 mg/kg, iv. Format: ADME, organism-based, Hepatocyte. The arrangement: dose 3 mg/kg, route intravenous. The procedure, abridged:
as §3

A short description of data set [17]: AUC in chimeric mouse transplanted with human hepatocytes at 3 mg/kg, po. The arrangement: dose 3 mg/kg, route oral. Format: ADME, organism-based, Hepatocyte. Put shortly:
as §1

For orientation: Cmax means the peak of the concentration-time curve. What is called bioavailability is the share of a dose that reaches the circulation, judged against a reference dose that is usually intravenous. A higher bioavailability goes with good availability. Usually CL/F stands for the apparent clearance, not corrected for the fraction that reaches the circulation. What is called half-life is the time in which the quantity being followed falls by half. Read a low half-life as rapid decline. The AUC is the area under the concentration-time curve, a measure of exposure. A high value points to high exposure. Turning to `CC(C)n1nc(-c2cnc(N)nc2-c2ccccc2)ccc1=O`, the figures for the Cmax in data set [1] and in data set [15] were 856 ng/mL and 253 ng/mL, respectively. Besides, the bioavailability in data set [2] was determined as 52.6%. Besides, the hepatocyte CLint at 10 µM in data set [3] was 5 µL/min/1e6 cells; in data set [14], 10 µL/min/1e6 cells. In addition, the CL/F amounted to 61.6 mL/min/kg in data set [4], 1090 mL/min/kg in [6] and 29.8 mL/min/kg in data set [7]. For the same compound, the clearance in data set [5] was found to be 34 mL/min/kg. In addition, the Drug metabolism result in the data set with Mus musculus was “metabolite_detected”. The fraction unbound in [8] is 0.233; in [9], 0.246; in [12], 0.228; in [13], 0.205. For the same compound, in [10], the dose excreted is 0.1%. The values for the half-life in [11] and in data set [16] were 42 min and 48 min, respectively. The compound further returned an AUC in [17] of 214 ng·h/mL.

For the origin of these results see ChEMBL document CHEMBL3526077, “Prediction of human metabolism of FK3453 by aldehyde oxidase using chimeric mice transplanted with human or rat hepatocytes” (Drug Metab Dispos, 2012).
